Results pooled from the literature.
Compare with care: the assays were run in different laboratories.
BRD4 BD2: Bromodomain-containing protein 4, BD2 (BRD4, Homo sapiens, UniProt O60885)
BRD4 BD1: Bromodomain-containing protein 4, BD1 (BRD4, Homo sapiens, UniProt O60885)

NS(=O)(=O)c1ccc(Nc2nc(-c3ccc(F)cc3)c3ccccc3n2)cc1  remaining binding (BRD4 BD2; binding; competition with immobilised ligand; 1 µM): 4%
CN(C)CCN1CCN(c2nc(NCc3cccc(Cl)c3)c3cc(-c4ccc(=O)n(C)c4)ccc3n2)CC1  ΔTm (BRD4 BD2; thermal stability; DSF; 250 µM): 11 °C
COc1cc(C(=O)N2CCC(N3CCN(C)CC3)CC2)ccc1Nc1ncc2c(n1)N(C)c1ccccc1C(=O)N2C  ΔTm (BRD4 BD1; thermal stability; DSF; 10 µM): 2.1 °C
CC(C)[C@@H]1NC(=O)[C@@H]2CCCN2C(=O)[C@H](Cc2ccccc2)NC(=O)CSC[C@@H](C(=O)N[C@@H](Cc2ccc(O)cc2)C(N)=O)NC(=O)[C@H](Cc2c[nH]c3ccccc23)NC(=O)[C@H](CCCCN)NC(=O)[C@H](Cc2ccccc2)N(C)C(=O)[C@H](Cc2ccccc2)NC1=O  ΔTm (BRD4 BD1; thermal stability; DSF; 100 µM): -0.52 °C
Cc1cc2c(NC(=O)c3cccc(C(=O)O)c3)cccc2nn1  ΔTm (BRD4 BD1; thermal stability; DSF; 100 µM): 1.4 °C
Cc1cnc(Nc2ccc(OCCN3CCCC3)cc2)nc1Nc1cccc(S(=O)(=O)NC(C)(C)C)c1  ΔTm (BRD4 BD1; thermal stability; DSF; 10 µM): 3.8 °C
Cn1cc(C(=O)Nc2cccc(C(=O)O)c2)ccc1=O  ΔTm (BRD4 BD1; thermal stability; DSF; 100 µM): 0.9 °C
C[S+]([O-])c1ccc(-c2nc(-c3ccncc3)c(-c3ccc(F)cc3)[nH]2)cc1 (stereo not drawn)  ΔTm (BRD4 BD1; thermal stability; DSF; 10 µM): 1.32 °C
CC(C)(C)c1cc(NC(=O)Nc2ccc(-c3cn4c(n3)sc3cc(OCCN5CCOCC5)ccc34)cc2)no1  ΔTm (BRD4 BD1; thermal stability; DSF; 100 µM): < 1 °C
